# Compound activity as filed in PubChem BioAssay.
# In the library only some 1.4% were active in any assay of this set; here they are far more common.
# HIV Env fusion – inhibitors of HIV-1 Env-driven cell-cell fusion, primary screen, HeLa-JRFL effector, CEM21 target cells, luciferase; inhibition, % at 12.3 µM; 1.1% of 360,000 active; AID 651610, 2012;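 active means mean replicate inhibition score of at least 50 and every replicate individually at or above 50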;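 further: 0% = plate neutral controls and 100% = maraviroc near 300 nM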
# GSK3beta inhib – human GSK3beta kinase inhibitors, primary screen, biochemical, cell-free homogeneous, HTS; Glycogen synthase kinase-3 beta (Homo sapiens), P49841; GST-GSK3beta kinase, ADP-Glo luminescence, 60 min; stronger effect = lower value; activity score (negative = inhibition), % at 10 µM; 0.038% of 300,000 active; AID 2097, 2009;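 active means more than half of replicate wells score below -50%, meaning over 50% inhibition versus plate controls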;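 further: 0% = median DMSO wells and -100% = median GW8510 positive control wells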
# Target sequence (P49841 whole entry, looked up): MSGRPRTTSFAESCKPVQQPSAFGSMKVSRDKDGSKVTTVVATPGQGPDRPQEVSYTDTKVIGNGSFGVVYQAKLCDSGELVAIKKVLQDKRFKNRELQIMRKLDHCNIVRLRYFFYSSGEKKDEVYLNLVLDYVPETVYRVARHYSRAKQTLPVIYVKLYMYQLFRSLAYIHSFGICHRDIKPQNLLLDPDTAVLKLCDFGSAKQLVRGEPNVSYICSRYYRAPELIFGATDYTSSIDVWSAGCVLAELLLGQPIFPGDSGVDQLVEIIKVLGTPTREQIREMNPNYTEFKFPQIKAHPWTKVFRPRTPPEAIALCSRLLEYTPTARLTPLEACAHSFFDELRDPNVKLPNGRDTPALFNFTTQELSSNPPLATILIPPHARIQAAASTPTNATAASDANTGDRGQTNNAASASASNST
#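 Test system – GST-tagged human GSK3beta kinase, cell-free · Incubation – 60 min enzyme reaction, room temperature · Signal – ADP-Glo luminescence · Also added – peptide substrate and ATP at 25 µM · Controls – DMSO neutral wells and GW8510 at 20 µM as positive · Buffer or medium – Tris/MgCl2 kinase buffer · Measure – Luminescence-derived activity versus plate DMSO and GW8510 wells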
# CDK5 p35 inh – inhibitors of human CDK5/p35 kinase, primary screen, biochemical, single concentration; Cyclin-dependent kinase 5 (Homo sapiens) + Cyclin-dependent kinase 5 activator 1 (Homo …; Recombinant CDK5/p35, ADP-Glo luminescence, 60 min; AID 488839, 2010; 0.01% of 330,000 active; inhibition, % at 10 µM;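 active means highest replicate inhibition of at least 50% and at least 75% of replicates reaching 50%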;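 further: plate controls were DMSO neutral control for no effect and GW8510 at 10 µM for full effect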
# INS-1E GSIS act – GLuc luminescence reporter in INS-1E cells, primary screen for activators of glucose-dependent secretion of insulin; INS-1E GLuc reporter insulin secretion, 2-3 h; activation, % at 16.6 µM; 0.61% of 370,000 active; AID 743287, 2014;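 active means lowest replicate activation of at least 40%, so every replicate reaches that level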;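 further: 0% = median of neutral control wells and 100% = median of IBMX positive control wells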
# STK33 inh – inhibitors of purified STK33 kinase, primary screen, biochemical, ADP-Glo luminescence, homogeneous, cell-free; inhibition, % at 10 µM; MBP phosphorylation; 0.073% of 320,000 active; Serine/threonine-protein kinase 33 (Homo sapiens), Q9BYT3;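 active means inhibition at or above 25%, using the most active replicate where run in duplicate; inactive means inhibition below 25%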
# GSK3A inh – blockers of GSK3A enzyme activity – biochemical, luminescence, cell-free homogeneous, HTS, primary screen; Glycogen synthase kinase-3 alpha (Homo sapiens), P49840; GSK-3 alpha kinase, ADP-Glo luminescence, 60 min; inhibition, % at 10 µM; 0.1% of 320,000 active; AID 2650, 2010;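 active means more than half of replicates show inhibition above 20%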;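 further: GST-tagged GSK-3 alpha with peptide substrate and 25 µM ATP; 0% = DMSO neutral wells and 100% = GW8510 positive control wells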
# The depositor's hits bear a star; nt = no result given; + = active, no number; ! = not active in a repeat; [ ] = another dose, or the depositor's remark.
SMILES,HIV Env fusion,GSK3beta inhib,CDK5 p35 inh,INS-1E GSIS act,STK33 inh,GSK3A inh
Nc1cc(-c2ccccc2)nn1S(=O)(=O)c1ccc(F)cc1,79*,1,-1,8,-2,0
C[C@H]1CN([C@@H](C)CO)S(=O)(=O)c2ccc(-c3cccc(F)c3)cc2O[C@H]1CN(C)S(=O)(=O)c1ccc(F)cc1,42[16.7 µM],nt,nt,-17,nt,nt
Cc1ccccc1S(=O)(=O)N(C)C[C@H]1OCc2ccccc2-c2c(n(C)c3ccccc23)C(=O)N([C@@H](C)CO)C[C@@H]1C,nt,nt,nt,-10,nt,nt
CCCNC(=O)Nc1ccc2c(c1)OC[C@H](C)N(Cc1ccc(-c3ccccn3)cc1)C[C@H](C)[C@H](OC)CN(C)C2=O,nt,nt,nt,-17,nt,nt
COCCNc1nc(N)c([N+](=O)[O-])c(NCC2CCCO2)n1 (configuration not stated),-68,-53*,1,54*,0,68*
CCN1CCN(CC(=O)N2N=C(c3cccs3)CC2c2ccc(OC)c(OC)c2)C(=O)C1=O (configuration not stated),-6,1,-1,-6,1,0
CCN(CCC(=O)O)c1ccccc1,nt,-2,-1,63*,0,0
CO[C@H]1CN(C)C(=O)c2ccc(NC(=O)CC(F)(F)F)cc2OC[C@@H](C)N(C(C)=O)C[C@@H]1C,nt,nt,nt,-14,nt,nt
O=C(CCCc1nc(-c2ccccc2Cl)no1)NC1CCCC1,66*,-4,2,-7,nt,nt
CO[C@H]1CN(C)C(=O)c2cc(NC(=O)C3CCC3)ccc2OC[C@@H](C)N(C(=O)CN(C)C)C[C@@H]1C,nt,nt,nt,1,nt,nt
O=C(Oc1ccc(/C=N/NC(=O)c2ccccn2)cc1)c1cccc(Br)c1,-106,-1,3,44*,-1,-2
COc1cc2c(cc1OC)CN(c1ncccc1[N+](=O)[O-])CC2,-52,2,0,50*,-1,0
CCNc1nc(NCC)nc(N(C)/N=C/c2ccco2)n1,-8,2,0,62*,0,1
O=C(Nc1ccccc1C(=O)O)c1cccc(C(=O)Nc2ccccc2C(=O)O)c1,-12,5,-1,0,57*,-5
CCOC(=O)c1oc2ccccc2c1NC(=O)c1ccco1,12,5,-2,49*,6,0
Cc1ccc2c(CN3CCN(Cc4ccc5c(c4)OCO5)CC3)cc(=O)oc2c1C,nt,2,-1,13,-2,-1
C[N+]1(C)CCC(=C2c3ccccc3CC(=O)c3sccc32)CC1,64*,1,0,nt,-1,-1
c1ccc2c(c1)OCC(c1nnc3n1-c1ccccc1SC3)O2 (configuration not stated),nt,-1,-1,nt,-4,0
COc1ccc([C@@H]2[C@@H]3C(=O)N(C(C)(C)C)C(=O)[C@@H]3[C@]3(Cc4ccccc4)C(=O)N(c4ccc(OC)cc4)C(=O)N23)cc1,-11,-2,0,20,0,-4
COc1ccc(OC)c(CNS(=O)(=O)c2cc(-c3cc(C)no3)ccc2OC)c1,3,0,1,27,-1,nt
C=C[C@@H](C)N(Cc1ccc(OC)cc1)S(=O)(=O)N(Cc1ccccc1)[C@H](C=C)C(C)C,89*,nt,0,-35,-2,-4
Cc1nc2ccccc2c(=O)n1/N=C/c1ccc(N(C)C)cc1,-35,1,-1,67*,0,-1
CO[C@H]1CN(C)C(=O)c2ccc(NC(=O)C3CC3)cc2OC[C@@H](C)N(C(C)=O)C[C@@H]1C,62*[16.7 µM],nt,nt,11,nt,nt
O=C(Nc1ccc(Cl)c(Cl)c1)Nc1ccc(N2CCCC2)c(S(=O)(=O)Nc2ccccc2Cl)c1,81*,-1,0,-4,0,-2
C[C@H](CO)N1C[C@H](C)[C@@H](CN(C)Cc2ccc(Cl)c(Cl)c2)OCCCC[C@H](C)Oc2ccc(NS(=O)(=O)c3ccc(F)cc3)cc2C1=O,78*[16.7 µM],nt,nt,-13,nt,nt
SMILES,HIV Env fusion,GSK3beta inhib,CDK5 p35 inh,INS-1E GSIS act,STK33 inh,GSK3A inh
CCC(=O)Nc1ccc2c(c1)C(=O)N(C)C[C@@H](OC)[C@H](C)CN(C(=O)CC)[C@@H](C)CO2,59*[16.7 µM],nt,nt,-4,nt,nt
Cc1ccc2nc(-c3ccc(SCC(=O)Nc4nnc(C)s4)nc3)[nH]c2c1,nt,-3,-1,459*,nt,nt
Cc1nc2sccn2c1-c1csc(NCc2ccccc2)n1,95*,0,1,nt,-2,0
Cc1ccc(S(=O)(=O)Nc2ccccc2C(O)c2ccccc2)cc1 (configuration not stated),23,2,1,-31,-2,-1
CCCCCCn1c(N)c(C#N)c2ccc([N+](=O)[O-])cc2c1=O,10,-7,-3,-6,-1,1
CO[C@@H]1CN(C)C(=O)c2ccc(NC(C)=O)cc2OC[C@@H](C)N(Cc2ccncc2)C[C@@H]1C,nt,nt,nt,3,nt,nt
c1ccc(-c2nnc(-c3ccccc3)nn2)cc1,-95,0,nt,13,0,-4
COc1cccc(C#Cc2ccc([C@H]3[C@@H](CO)N4C(=O)CN(C(=O)Cc5ccccc5)C[C@H]34)cc2)c1,nt,nt,nt,2,nt,nt
O=C(C[C@H]1C=C[C@H](NC(=O)c2cccc(F)c2)[C@@H](CO)O1)NCc1ccccc1,5[16.7 µM],nt,nt,5,nt,nt
CCCOc1ccc(N2C(=O)CC(N(CCOC34CC5CC(CC(C5)C3)C4)C(C)=O)C2=O)cc1 (configuration not stated),57*,1,0,-26,-1,0
Cc1noc(C)c1NC(=O)Nc1ccc2c(c1)CC(=O)N([C@@H](C)CO)C[C@H](C)[C@H](CN(C)C(=O)Nc1ccc(F)cc1)O2,-4[16.7 µM],nt,nt,5,nt,nt
Cc1ccc(NC(=S)Nc2ccc3cn[nH]c3c2)c(C)c1,-2,-2,2,37,32*,29
O=C(O)c1cc(-c2ccc(/C=N/Nc3ccc([N+](=O)[O-])cn3)o2)ccc1Cl,3,-63*,7,6,nt,nt
COc1ccc2c3c(n(C)c2c1)[C@@H](CO)N(S(C)(=O)=O)CC31CN(C(=O)C2CC2)C1,nt,nt,nt,31,nt,nt
CNC(=O)C[C@@H]1CC[C@@H]2[C@H](COc3ccc(NC(=O)Nc4ccc(Cl)cc4)cc3C(=O)N2C)O1,7[16.7 µM],nt,nt,14,nt,nt
O=C(O)c1ccc(NS(=O)(=O)c2ccc3c(c2)OCCO3)cc1,-48,3,1,29,0,nt
COCC(=O)Nc1ccc2c(c1)C(=O)N(C)[C@@H]1CC[C@H](CC(=O)NC3CCCC3)O[C@H]1CO2,2[16.7 µM],nt,nt,8,nt,nt
C[C@H]1CN([C@@H](C)CO)S(=O)(=O)c2ccc(C3=CCCC3)cc2O[C@H]1CN(C)C(=O)C1CC1,-1[16.7 µM],nt,nt,-2,nt,nt
CO[C@H]1CN(C)C(=O)c2cc(NC(=O)c3cnccn3)ccc2OC[C@H](C)N(CC2CC2)C[C@@H]1C,nt,nt,nt,15,nt,nt
CCc1c(C)sc(NC(=O)c2cc(-c3cc(OC)ccc3OC)on2)c1C#N,1,-1,-1,0,-2,-3
C=C1C(=O)[C@]23C[C@H]1CCC2[C@]1(C)C(=O)CC[C@@](C)(C(=O)O)C1C[C@@H]3O (some centres not stated),4,nt,nt,93*,nt,nt
